Reference: ChEMBL document CHEMBL3045116, “Synthesis and biological evaluation of 2-(5-substituted-1-((diethylamino)methyl)-2-oxoindolin-3-ylidene)-N-substituted-hydrazinecarbothioamides” (Med Chem Res, 2013)

Tests used:
[1] = system: Coxsackievirus B4; experiment: Antiviral activity against Human coxsackievirus B4 infected human HeLa cells assessed as reduction of virus-induced cytopathic effect after 3 days by colorimetric formazan-based MTS assay; type: functional, organism-based; settings: Enterovirus B, 72 h
Method in brief: (§1)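 Confluent cell monolayers were infected with 100 CCID50 of virus, and serial dilutions of compound were added at the time of infection.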

[2] = system: Human alphaherpesvirus 1; experiment: Antiviral activity against Human herpesvirus 1 strain KOS infected human HEL cells assessed as reduction of virus-induced cytopathic effect after 3 days by colorimetric formazan-based MTS assay; type: functional, organism-based; settings: Human alphaherpesvirus 1, KOS, 72 h; method in brief: as §1
[3] = system: Mammalian orthoreovirus 1; experiment: Antiviral activity against Mammalian orthoreovirus 1 infected African green monkey Vero cells assessed as reduction of virus-induced cytopathic effect after 3 days by colorimetric formazan-based MTS assay; type: functional, organism-based; settings: Mammalian orthoreovirus 1, Vero, 72 h
Method in brief: (§2)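 Cells grown to confluency in 96-well plates ([…], Vero for lines 9–10) were infected with 100 CCID50 of virus, and serial compound dilutions were added at infection. Plates were incubated at 37 °C for 3 days, until complete CPE appeared in untreated virus controls.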

[4] = system: MDCK; experiment: (§3) Cytotoxicity against MDCK cells assessed as change in cellular morphology; type: cell-based, Canis lupus familiaris; settings: dog, mdck
Method in brief: (§4)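 Uninfected cells were exposed to compound in parallel with the antiviral cultures. The read-out is the minimum cytotoxic concentration that causes a microscopically detectable alteration of normal cell morphology.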

[5] = as §3; type: cell-based, Canis lupus familiaris; settings: dog, MDCK cells; method in brief: as §4
[6] = system: Feline infectious peritonitis virus; experiment: Antiviral activity against Feline Infectious peritonitis virus infected cat CRFK cells assessed as reduction of virus-induced cytopathic effect after 3 days by colorimetric formazan-based MTS assay; type: functional, organism-based; settings: Alphacoronavirus 1, CRFK, 72 h; method in brief: as §1
[7] = system: Klebsiella pneumoniae; experiment: Antibacterial activity against Klebsiella pneumoniae assessed as growth inhibition at 50 ug/ml by cup-plate method (reference value: 8 to 10 mm); type: functional; settings: read-out: DIZ
[8] = Inhibition of beta lactamase assessed as increase in time taken for iodine decolorization relative to control; design: concentration or dose not given beside the values; settings: concentration not given here
[9] = Cytotoxicity against Chlorocebus aethiops (African green monkey) Vero cells assessed as change in cellular morphology; type: cell-based; settings: chlorocebus sabaeus
[10] = system: Influenza A virus; experiment: Antiviral activity against Unidentified Influenza A virus (H1N1) infected MDCK cells assessed as reduction of virus-induced cytopathic effect after 3 days by colorimetric formazan-based MTS assay; type: functional, organism-based; settings: 72 h; method in brief: as §1
[11] = system: Influenza A virus H3N2; experiment: Antiviral activity against Influenza A virus H3N2 infected MDCK cells assessed as reduction of virus-induced cytopathic effect after 3 days by colorimetric formazan-based MTS assay; type: functional, organism-based; settings: 72 h; method in brief: as §1
[12] = system: Influenza B virus; experiment: Antiviral activity against Influenza B virus infected in MDCK cells assessed as reduction of virus-induced cytopathic effect after 3 days by colorimetric formazan-based MTS assay; type: functional, organism-based; settings: 72 h; method in brief: as §1
[13] = system: Candida albicans; experiment: Antifungal activity against Candida albicans assessed as growth inhibition at 50 ug/ml by cup-plate method (reference value: 8 to 10 mm); type: functional; settings: read-out: DIZ
[14] = system: Punta Toro virus; experiment: Antiviral activity against Punta Toro virus infected in African green monkey Vero cells assessed as reduction of virus-induced cytopathic effect after 3 days by colorimetric formazan-based MTS assay; type: functional, organism-based; settings: 72 h; method in brief: as §1
[15] = system: Respiratory syncytial virus; experiment: Antiviral activity against Respiratory syncytial virus infected human HeLa cells assessed as reduction of virus-induced cytopathic effect after 3 days by colorimetric formazan-based MTS assay; type: functional, organism-based; settings: 72 h; method in brief: as §1
[16] = system: Salmonella typhi; experiment: Antibacterial activity against Salmonella enterica subsp. enterica serovar Typhi assessed as growth inhibition at 50 ug/ml by cup-plate method (reference value: 8 to 10 mm); type: functional; settings: read-out: DIZ
[17] = system: HeLa; experiment: (§5) Cytotoxicity against Homo sapiens (human) HeLa cells assessed as change in cellular morphology; type: cell-based; settings: hela; method in brief: as §4
[18] = as §5; type: cell-based; settings: HeLa cells; method in brief: as §4
[19] = system: Vaccinia virus; experiment: Antiviral activity against Vaccinia virus infected human HEL cells assessed as reduction of virus-induced cytopathic effect after 3 days by colorimetric formazan-based MTS assay; type: functional, organism-based; settings: Orthopoxvirus vaccinia, 72 h; method in brief: as §1
[20] = system: Staphylococcus aureus; experiment: Antibacterial activity against Staphylococcus aureus assessed as growth inhibition at 50 ug/ml by cup-plate method (reference value: 8 to 10 mm); type: functional; settings: read-out: DIZ
[21] = system: Escherichia coli; experiment: Antibacterial activity against Escherichia coli assessed as growth inhibition at 50 ug/ml by cup-plate method (reference value: 8 to 10 mm); type: functional; settings: read-out: DIZ
[22] = system: Vesicular stomatitis virus; experiment: Antiviral activity against Vesicular stomatitis virus infected human HeLa cells assessed as reduction of virus-induced cytopathic effect after 3 days by colorimetric formazan-based MTS assay; type: functional, organism-based; settings: 72 h; method in brief: as §1
[23] = system: Aspergillus niger; experiment: Antifungal activity against Aspergillus niger assessed as growth inhibition at 50 ug/ml by cup-plate method (reference value: 8 to 10 mm); type: functional; settings: read-out: DIZ
[24] = Cytotoxicity against Felis catus (cat) CRFK cells assessed as change in cellular morphology; type: cell-based; settings: crfk; method in brief: as §4
[25] = system: Bacillus subtilis; experiment: Antibacterial activity against Bacillus subtilis assessed as growth inhibition at 50 ug/ml by cup-plate method (reference value: 8 to 10 mm); type: functional; settings: read-out: DIZ
[26] = system: Human alphaherpesvirus 1; experiment: Antiviral activity against acyclovir-resistant thymidine kinase negative Human herpesvirus 1 strain KOS infected human HEL cells assessed as reduction of virus-induced cytopathic effect after 3 days by colorimetric formazan-based MTS assay; type: functional, organism-based; settings: Human alphaherpesvirus 1, KOS, 72 h; method in brief: as §1
[27] = system: Human alphaherpesvirus 2; experiment: Antiviral activity against Human herpesvirus 2 strain G infected human HEL cells assessed as reduction of virus-induced cytopathic effect after 3 days by colorimetric formazan-based MTS assay; type: functional, organism-based; settings: Human alphaherpesvirus 2, strain G, 72 h; method in brief: as §1
[28] = system: Proteus vulgaris; experiment: Antibacterial activity against Proteus vulgaris assessed as growth inhibition at 50 ug/ml by cup-plate method (reference value: 8 to 10 mm); type: functional; settings: read-out: DIZ
[29] = system: Coxsackievirus B4; experiment: Antiviral activity against Human coxsackievirus B4 infected African green monkey Vero cells assessed as reduction of virus-induced cytopathic effect after 3 days by colorimetric formazan-based MTS assay; type: functional, organism-based; settings: Enterovirus B, 72 h; method in brief: as §1
[30] = Inhibition of beta lactamase assessed as time for decolorization of iodine (reference value: 79.5 secs)
[31] = system: Felid alphaherpesvirus 1; experiment: Antiviral activity against Felid herpesvirus 1 infected cat CRFK cells assessed as reduction of virus-induced cytopathic effect after 3 days by colorimetric formazan-based MTS assay; type: functional, organism-based; settings: Felid alphaherpesvirus 1, CRFK, 72 h; method in brief: as §2
[32] = Cytotoxicity against Homo sapiens (human) HEL cells assessed as change in cellular morphology; type: cell-based
[33] = system: CCRF-CEM; experiment: Cytotoxicity against Homo sapiens (human) CEM cells assessed as growth inhibition after 72 hr by coulter counter analysis; type: functional, cell-based
Method in brief: (§6)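 Cells in growth medium were allowed to proliferate with variable compound amounts at 37 °C in a humidified CO2 atmosphere. Incubation ran 48 h for L1210, 72 h for CEM and 96 h for HeLa. Cells were then counted with a Coulter counter.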

[34] = system: Human respirovirus 3; experiment: Antiviral activity against Human parainfluenza virus 3 infected African green monkey Vero cells assessed as reduction of virus-induced cytopathic effect after 3 days by colorimetric formazan-based MTS assay; type: functional, organism-based; settings: Human respirovirus 3, Vero, 72 h; method in brief: as §2
[35] = system: Vesicular stomatitis virus; experiment: Antiviral activity against Vesicular stomatitis virus infected human HEL cells assessed as reduction of virus-induced cytopathic effect after 3 days by colorimetric formazan-based MTS assay; type: functional, organism-based; settings: 72 h; method in brief: as §1
[36] = system: L1210; experiment: Cytotoxicity against Mus musculus (mouse) L1210 cells assessed as growth inhibition after 48 hr by coulter counter analysis; type: functional, cell-based; settings: L1210, 48 h; method in brief: as §6
[37] = system: Respirovirus muris; experiment: Antiviral activity against Sendai virus infected African green monkey Vero cells assessed as reduction of virus-induced cytopathic effect after 3 days by colorimetric formazan-based MTS assay; type: functional, organism-based; settings: 72 h

Row | SMILES | EC50 [1] | EC50 [2] | EC50 [3] | CC50 [4] | MCC [5] | EC50 [6] | zone of inhibition at 50 µg/mL [7] | inhibition [8] | MCC [9] | EC50 [10] | EC50 [11] | EC50 [12] | zone of inhibition at 50 µg/mL [13] | EC50 [14] | EC50 [15] | zone of inhibition at 50 µg/mL [16] | CC50 [17] | MCC [18] | EC50 [19] | zone of inhibition at 50 µg/mL [20] | also measured
1 | CCN(CC)CN1C(=O)/C(=N/NC(=S)Nc2ccc(C)cc2)c2ccccc21 | > 20 µM | 14 µM | > 20 µM | 0.2 µM | 800 nM | > 0.8 µM | 11 mm | 45.5% | 100 µM | > 0.16 µM | > 0.16 µM | > 0.16 µM | 11 mm | > 20 µM | > 20 µM | 21 mm | 10.7 µM | ≥ 20 µM | 11 µM | 21 mm | zone of inhibition at 50 µg/mL [21]: 21 mm; EC50 [22]: > 20 µM; zone of inhibition at 50 µg/mL [23]: 11 mm; CC50 [24]: 3.8 µM; zone of inhibition at 50 µg/mL [25]: 21 mm; EC50 [26]: ≥ 20 µM; EC50 [27]: 12 µM; zone of inhibition at 50 µg/mL [28]: 11 mm; EC50 [29]: > 20 µM; TIME [30]: 0.0405 h; EC50 [31]: > 0.8 µM; MCC [32]: 100 µM; IC50 [33]: 12 µM; EC50 [34]: > 20 µM; EC50 [35]: > 20 µM; IC50 [36]: 29 µM; EC50 [37]: > 20 µM
2 | CCN(CC)CN1C(=O)/C(=N/NC(=S)Nc2ccc(Cl)cc2)c2cc(Cl)ccc21 | > 20 µM | > 20 µM | > 20 µM | 2.4 µM | ≥ 800 nM | > 4 µM | 11 mm | 44.2% | 100 µM | > 0.8 µM | > 0.8 µM | > 0.8 µM | 21 mm | > 20 µM | > 20 µM | 21 mm | 9.4 µM | 100 µM | > 20 µM | 21 mm | zone of inhibition at 50 µg/mL [21]: 21 mm; EC50 [22]: > 20 µM; zone of inhibition at 50 µg/mL [23]: 21 mm; CC50 [24]: 9.1 µM; zone of inhibition at 50 µg/mL [25]: 21 mm; EC50 [26]: > 20 µM; EC50 [27]: > 20 µM; zone of inhibition at 50 µg/mL [28]: 21 mm; EC50 [29]: > 20 µM; TIME [30]: 0.0395 h; EC50 [31]: > 4 µM; MCC [32]: 100 µM; IC50 [33]: > 125 µM; EC50 [34]: > 20 µM; EC50 [35]: > 20 µM; IC50 [36]: > 125 µM; EC50 [37]: > 20 µM
